Consider 5 molecules from ChEMBL document CHEMBL1123888, “Aldosterone antagonists. 2. Synthesis and biological activities of 11,12-dehydropregnane derivatives” (J Med Chem, 1987).

The source made the active and inactive calls. No cut-off for these calls is given here.

Assay [1] concerns the target T1, Mineralocorticoid receptor (Rattus norvegicus) (UniProt P22199).
T1 sequence (whole entry): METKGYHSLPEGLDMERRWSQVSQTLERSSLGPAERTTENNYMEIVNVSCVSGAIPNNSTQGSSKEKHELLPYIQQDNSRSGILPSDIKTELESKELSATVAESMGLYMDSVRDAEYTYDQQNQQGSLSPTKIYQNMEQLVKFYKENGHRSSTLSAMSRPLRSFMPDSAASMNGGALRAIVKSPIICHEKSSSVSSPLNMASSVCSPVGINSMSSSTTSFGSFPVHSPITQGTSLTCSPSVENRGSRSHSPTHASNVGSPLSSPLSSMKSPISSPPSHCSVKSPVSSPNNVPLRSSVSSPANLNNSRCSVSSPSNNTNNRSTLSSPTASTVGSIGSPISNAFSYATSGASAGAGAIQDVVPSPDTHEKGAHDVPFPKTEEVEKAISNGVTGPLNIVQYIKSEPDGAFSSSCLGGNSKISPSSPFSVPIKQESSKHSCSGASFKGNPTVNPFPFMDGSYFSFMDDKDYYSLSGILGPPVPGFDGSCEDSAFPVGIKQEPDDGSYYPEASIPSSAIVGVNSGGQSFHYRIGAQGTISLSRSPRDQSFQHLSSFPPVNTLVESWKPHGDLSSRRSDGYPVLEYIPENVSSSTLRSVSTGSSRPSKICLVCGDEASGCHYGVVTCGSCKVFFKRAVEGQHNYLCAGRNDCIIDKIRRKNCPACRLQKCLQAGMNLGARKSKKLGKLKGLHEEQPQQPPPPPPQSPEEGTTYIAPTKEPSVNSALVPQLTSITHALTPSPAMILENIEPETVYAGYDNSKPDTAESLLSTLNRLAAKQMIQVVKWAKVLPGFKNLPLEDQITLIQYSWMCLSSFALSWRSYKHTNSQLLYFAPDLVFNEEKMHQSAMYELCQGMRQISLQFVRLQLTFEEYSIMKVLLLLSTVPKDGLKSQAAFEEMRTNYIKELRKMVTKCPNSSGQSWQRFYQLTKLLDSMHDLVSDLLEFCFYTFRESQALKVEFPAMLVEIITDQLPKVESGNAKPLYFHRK
Put plainly: Relative binding affinity to the rat mineralocorticoid receptor determined in rat renal cytosol using [3]Ald as ligand. A digest of the protocol: (§1)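 Renal cytosol came from male Sprague-Dawley rats (4-8 weeks) adrenalectomized bilaterally 1 or 2 days earlier. It was incubated with various competitor concentrations and about 1 nM [3H]Ald for 42-48 h at 0 °C or 100-120 min at 25 °C. Bound and free steroid were separated by DCC.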

Assay [2] concerns the target T1, Mineralocorticoid receptor (Rattus norvegicus). Put plainly: Antagonist activity against Mineralocorticoid receptor was determined after subcutaneous administration in Male Sprague Dawley rats. The assay is classed as functional, organism-based. The essentials:
(§2)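 Male rats were bilaterally adrenalectomized (bioassay modified from Kagawa). Ald (1 µg/kg) was given sc, immediately followed by test compound in sesame oil sc or orally. Urine was collected from 2 to 6 h after steroid. Potency came from the urinary Na/K ratio of sample versus control, with 95% confidence limits.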

Assay [3] has the same target. Put plainly: Agonist activity against Mineralocorticoid receptor was determined after subcutaneous administration in Male Sprague Dawley rats; (+) =positive. The assay is classed as functional, organism-based. The conditions noted are these: filed as agonist.
Assay [4] shares this target. Put plainly: Relative binding affinity against mineralocorticoid receptor determined in rat renal cytosol using [3]Ald as ligand. A digest of the protocol: as §1
For another assay, the species on record is Rattus norvegicus. Nature of the assay: Displacement of [3H]promegestone from progestin receptor of rat uterine cytosol at 0 degree Centigrade. A digest of the protocol: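 Uteri from estradiol-primed rats supplied the cytosol. It was incubated with various competitor concentrations and about 1 nM [3H]promegestone for 16-20 h at 0 °C. Bound and free steroid were separated by DCC. RBA (progesterone = 100%) = 100 × ratio of the 50%-inhibition concentrations of standard and competitor.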

Assay [5] deals with T1, Mineralocorticoid receptor (Rattus norvegicus). Put plainly: Relative potency compared to Aldosterone; Range is 177-1340. The class given is functional.
Assay [6] has the same target. Nature of the assay: Antagonist activity against Mineralocorticoid receptor after oral administration in Male Sprague Dawley rats; (-) = negative. The class given is functional, organism-based. The essentials: as §2
The target is the same in assay [7]. Nature of the assay: Antagonist activity against Mineralocorticoid receptor after po administration in Male Sprague Dawley rats; (+) =positive. The assay is classed as functional, organism-based. The conditions noted are these: filed as antagonist. A digest of the protocol: as §2
Assay [8] has the same target. Put plainly: Relative potency compared to Aldosterone;Range 4.3-23. The assay is classed as functional.
Assay [9] deals with T2, Progesterone receptor (Rattus norvegicus) (UniProt Q63449).
T2 sequence (whole entry): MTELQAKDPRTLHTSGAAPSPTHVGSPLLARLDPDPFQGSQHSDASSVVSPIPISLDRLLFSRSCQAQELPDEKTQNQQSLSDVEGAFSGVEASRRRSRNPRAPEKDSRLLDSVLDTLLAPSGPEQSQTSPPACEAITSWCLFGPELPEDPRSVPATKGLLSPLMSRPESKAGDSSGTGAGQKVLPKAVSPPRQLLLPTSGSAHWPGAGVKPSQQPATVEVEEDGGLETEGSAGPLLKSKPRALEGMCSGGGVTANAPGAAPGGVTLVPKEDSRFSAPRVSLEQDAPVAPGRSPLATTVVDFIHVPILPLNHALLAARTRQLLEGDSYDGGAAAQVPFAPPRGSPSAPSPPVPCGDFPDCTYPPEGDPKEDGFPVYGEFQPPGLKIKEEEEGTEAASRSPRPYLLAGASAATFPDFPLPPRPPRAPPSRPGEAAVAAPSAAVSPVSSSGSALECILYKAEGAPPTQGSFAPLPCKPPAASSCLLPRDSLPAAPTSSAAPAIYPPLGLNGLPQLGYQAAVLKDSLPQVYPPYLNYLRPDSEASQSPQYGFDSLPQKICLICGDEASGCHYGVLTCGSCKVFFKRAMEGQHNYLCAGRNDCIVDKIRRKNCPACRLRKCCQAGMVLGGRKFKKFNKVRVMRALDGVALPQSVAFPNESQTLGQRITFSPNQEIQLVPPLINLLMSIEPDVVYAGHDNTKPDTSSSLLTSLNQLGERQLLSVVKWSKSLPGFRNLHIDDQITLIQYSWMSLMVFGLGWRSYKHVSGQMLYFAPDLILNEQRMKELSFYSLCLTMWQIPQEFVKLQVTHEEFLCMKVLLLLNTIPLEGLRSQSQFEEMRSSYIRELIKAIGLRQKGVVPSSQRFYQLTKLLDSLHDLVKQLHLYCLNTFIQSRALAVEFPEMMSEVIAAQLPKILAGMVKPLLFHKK
Put plainly: Relative binding affinity against progesterone receptor determined in rat […] cytosol using [3H]DHT as ligand.

The target in assay [10] is T1, Mineralocorticoid receptor (Rattus norvegicus). Put plainly: Relative potency against mineralocorticoid receptor. The class given is functional. A digest of the protocol: as §2
For assay [11] the target is unchanged. Put plainly: In vivo relative Mineralocorticoid activity in Male Sprague-Dawley rats. The assay is classed as functional, organism-based.
Assay [12] shares this target. Put plainly: Antagonist activity against Mineralocorticoid receptor after subcutaneous administration in Male Sprague Dawley rats; (+) =positive. The assay is classed as functional, organism-based. To be noted: filed as antagonist. The essentials:
as §2

For assay [13] the target is unchanged. Nature of the assay: Antagonist activity against Mineralocorticoid receptor after oral administration in Male Sprague Dawley rats; (+) =positive. The assay is classed as functional, organism-based. The conditions noted are these: filed as antagonist. The essentials: as §2
Assay [14] shares this target. Put plainly: Antagonist activity against Mineralocorticoid receptor after po administration in Male Sprague Dawley rats; (-) = negative. The class given is functional, organism-based. The essentials:
as §2

Assay [15] concerns the target T3, Androgen receptor (Rattus norvegicus) (UniProt P15207).
T3 sequence (whole entry): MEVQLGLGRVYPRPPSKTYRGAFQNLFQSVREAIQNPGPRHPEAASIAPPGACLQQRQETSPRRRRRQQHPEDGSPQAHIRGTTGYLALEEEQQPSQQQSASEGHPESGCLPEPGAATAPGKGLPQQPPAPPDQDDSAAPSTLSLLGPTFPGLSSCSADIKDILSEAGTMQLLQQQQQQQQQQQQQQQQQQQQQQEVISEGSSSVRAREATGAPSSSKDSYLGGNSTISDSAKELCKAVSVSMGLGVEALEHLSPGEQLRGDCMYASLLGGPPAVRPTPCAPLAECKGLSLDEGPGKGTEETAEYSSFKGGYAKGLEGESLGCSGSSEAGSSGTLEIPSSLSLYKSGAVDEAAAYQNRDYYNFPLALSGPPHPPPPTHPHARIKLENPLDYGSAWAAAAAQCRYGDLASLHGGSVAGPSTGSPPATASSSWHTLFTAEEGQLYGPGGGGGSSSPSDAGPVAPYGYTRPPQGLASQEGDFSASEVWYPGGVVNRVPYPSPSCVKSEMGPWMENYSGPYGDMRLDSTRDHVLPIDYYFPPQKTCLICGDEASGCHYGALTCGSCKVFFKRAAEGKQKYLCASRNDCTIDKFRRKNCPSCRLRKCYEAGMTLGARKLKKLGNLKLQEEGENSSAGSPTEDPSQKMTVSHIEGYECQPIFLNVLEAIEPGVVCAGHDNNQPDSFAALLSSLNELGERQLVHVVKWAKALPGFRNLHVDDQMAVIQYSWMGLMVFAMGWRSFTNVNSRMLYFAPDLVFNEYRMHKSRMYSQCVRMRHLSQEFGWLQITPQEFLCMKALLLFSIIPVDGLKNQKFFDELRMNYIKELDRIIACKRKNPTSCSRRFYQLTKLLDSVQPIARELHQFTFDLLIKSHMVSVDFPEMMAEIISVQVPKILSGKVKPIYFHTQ
Put plainly: Relative anti-androgenic activity as suppressive effect on weight increase of ventral prostate in castrated immature rats given testosterone propionate (95% confidence limit). The class given is functional. The conditions noted are these: Prostate gland. A digest of the protocol: (§3)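 Male Sprague-Dawley rats (3 weeks old) were castrated 3 days earlier. […] Suppression of accessory sex organ weight gain gave relative antiandrogenic activity.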

For assay [16], the target named is T1, Mineralocorticoid receptor (Rattus norvegicus). Put plainly: (§4) Relative anti-mineralocorticoid potency compared to Spironolactone after oral administration. The assay is classed as functional, organism-based. A digest of the protocol:
as §2

Assay [17] has the same target. Described as §4. The class given is functional, organism-based. The essentials:
as §2
The source holds these as a separate data set.

In assay [18] the target is T3, Androgen receptor (Rattus norvegicus). Nature of the assay: Relative anti-androgenic activity as suppressive effect on weight increase of seminal vesicle in castrated immature rats given testosterone propionate (95% confidence limit). The class given is functional. The essentials:
as §3

The target in assay [19] is T1, Mineralocorticoid receptor (Rattus norvegicus). Put plainly: Agonist activity against Mineralocorticoid receptor after subcutaneous administration in Male Sprague Dawley rats; (-) = negative. The assay is classed as functional, organism-based.

`CC12CCC(=O)C=C1CCC1C2C=CC2(C)C1CC[C@@]21CCC(=O)O1` (stereo partly specified): the RBA in assay [1] came to 440%; in assay [4] it was 570%; in the assay listed under Rattus norvegicus it was 53%. Moreover, in [2], the result was inactive. For the same molecule, the Activity result in [3] was “Agonist”. In assay [5], this molecule returned a Relative potency of 177.
In the case of `CC(=O)S[C@@H]1CC2=CC(=O)C=CC2(C)C2C=CC3(C)C(C4CC4[C@@]34CCC(=O)O4)C21` (stereo partly specified), the RBA in assay [1] was 350%; in [4], 91%; in assay [9] it was 23%. The result in [2] and in assay [6] was inactive. Besides, the Activity entry in assay [7] was “Antagonist”. For the same molecule, in assay [8], the Relative potency came to 4.3.
Take `C[C@]12CCC(=O)C=C1CC[C@@H]1[C@@H]2[C@@H](O)C[C@]2(C=O)[C@@H](C(=O)CO)CC[C@@H]12`: the Relative potency in assay [10] worked out at 1. The Relative activity in [11] worked out at 30.
`CC12C=CC(=O)C=C1C=CC1C2C=CC2(C)C1CC[C@@]21CCC(=O)O1` (stereo partly specified): the values for the RBA (in assay [1]; in assay [4]; in the assay listed under Rattus norvegicus) were 20%, 22% and 1.6%, respectively. Besides, the Activity entry in assay [12] is “Antagonist”; in assay [13], “Antagonist”; in assay [15] it was 0.42; in assay [18] it was 0.14. Further, the result in assay [14] was inactive. Moreover, the Relative potency came out at 0.93 in [16] and 2.08 in assay [17].
Regarding `CC12CCC(=O)C=C1[C@H]1C[C@H]1C1C2C=CC2(C)C1CC[C@@]21CCC(=O)O1` (stereo partly specified), the RBA came out at 110% in assay [1], 88% in [4] and 6.7% in assay [9]. Also, the Activity result in assay [12] is “Antagonist”. Also, the outcome in [19] was inactive. Also, the Relative potency in [17] is 1.48.
